From ChEMBL document CHEMBL2203111, “An Hsp90 modulator that exhibits a unique mechanistic profile” (Bioorg Med Chem Lett, 2012) come the findings set out here.

Usually IC50 stands for the midpoint of a concentration-inhibition curve.

The target of test [1] is T1, Heat shock protein HSP90 (Homo sapiens) (UniProt P07900+P08238). The experiment in a line: Binding affinity to HSP90 in human HCT116 cell lysates at 0.6 uM after 1 hr by Western blot based pull down assay. It is filed as protein assay. Particulars: HCT-116. An outline of the steps:
(§1)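 Biotinylated probe incubated with HCT116 cell lysate; neutravidin-agarose beads added to capture probe with bound proteins, beads washed ten times, proteins eluted in sample buffer and resolved by gel/Western blot. Controls: PEGylated biotin linker alone and DMSO.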

Test [2] is described as follows: Binding affinity to N-middle domain of HSP90 expressed in BL21(DE)3 Escherichia coli cells at 5 uM after 2 hrs by Western blotting method based pull down assay. Background: In western blotting, separated proteins are transferred to a membrane and probed.
Test [3] addresses Glyceraldehyde-3-phosphate dehydrogenase (Homo sapiens) (UniProt P04406). Put plainly: Binding affinity to glyceraldehyde-3-phosphate dehydrogenase in human HCT116 cell lysates at 0.6 uM after 1 hr using coomassie blue staining by SDS-PAGE based pull down assay. The following applies: HCT-116. An outline of the steps: as §1
Test [4] has as its system HCT-116. Put plainly: Binding affinity to beta tubulin in human HCT116 cell lysates at 0.6 uM after 1 hr using coomassie blue staining by SDS-PAGE based pull down assay. It is filed as cell-free. A digest of the protocol:
as §1

In test [5] the test system is HCT-116. The experiment in a line: Binding affinity to actin in human HCT116 cell lysates at 0.6 uM after 1 hr using coomassie blue staining by SDS-PAGE based pull down assay. It is filed as cell-free. An outline of the steps: as §1
The target in test [6] is T1, Heat shock protein HSP90 (Homo sapiens). The experiment in a line: Binding affinity to HSP90 in human HCT116 cell lysates at 0.6 uM after 1 hr using coomassie blue staining by SDS-PAGE based pull down assay. In kind it is protein assay. The following applies: HCT-116. A digest of the protocol: as §1
The target in another test is Myosin-9 (Homo sapiens) (UniProt P35579). The experiment in a line: Binding affinity to myosin-9 in human HCT116 cell lysates at 0.6 uM after 1 hr using coomassie blue staining by SDS-PAGE based pull down assay. The following applies: HCT-116. A digest of the protocol:
as §1

A short description of test [7]: Inhibition of binding of recombinant HSP90 to his-tagged HER2 up to 10 uM by Western blotting analysis.
Test [8] can be described thus: Inhibition of binding of recombinant HSP90 to his-tagged Akt up to 10 uM by Western blotting analysis.
The subject of test [9] is HCT-116. The experiment in a line: Induction of apoptosis in human HCT116 cells assessed as PARP cleavage at 50 uM after 24 hrs by Western blotting analysis. In kind it is functional. A digest of the protocol:
(§2)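 HCT116 cells treated 24 hrs with compound at 0–50 µM; cell lysates analyzed by Western blot for full-length PARP (~113 kDa) and cleaved fragments, full-length PARP quantified relative to untreated cells.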

Test [10] concerns HCT-116. The experiment in a line: Induction of apoptosis in human HCT116 cells assessed as PARP cleavage after 24 hrs by Western blotting analysis. It is filed as functional, cell-based. An outline of the steps: as §2
Test [11] concerns the target T1, Heat shock protein HSP90 (Homo sapiens). Put plainly: Binding affinity to HSP90 in human HCT116 cells assessed as increase in staining intensity in cytosol at 5 uM after 72 hrs by immunofluorescence staining analysis. In kind it is cell-based. The following applies: HCT-116. An outline of the steps: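 HCT116 colon cancer cells treated 72 hours (DMSO as vehicle control, 17-AAG as reference Hsp90 inhibitor); Hsp90 visualized by immunofluorescence with a polyclonal anti-Hsp90 antibody, cytosolic staining intensity compared with DMSO-treated cells.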

The nature of test [12]: Competitive binding affinity to N-middle domain of HSP90 expressed in BL21(DE)3 Escherichia coli cells after 1 hr by immunoblotting analysis in the presence of 2-chlorobenzyl 4-((2R,5S,8S,11S,14R)-11,14-dibenzyl-8-isobutyl-5-isopropyl-13-methyl-3,6,9,12,15-pentaoxo-1,4,7,10,13-pentaazacyclopentadecan-2-yl)butylcarbamate.

The structures appear in SMILES notation. Calls of active or inactive are those of the source. No cut-off for these calls is given here. *1 amine or outer side, *2 acyl side, *3 side chain or, on linkers, in order; H or OH if unused. Where a SMILES comes first, the peptide text is derived from it. [ ]: non-standard residue; d: D form. X1 = O=C([C@H](N[*:1])[C@H](OCc1ccccc1)c1ccccc1)[*:2]; NMeV = CN[C@H](C(=O)O)C(C)C

Glyceraldehyde-3-phosphate dehydrogenase (Homo sapiens), sequence (P04406 2-335 limits assumed): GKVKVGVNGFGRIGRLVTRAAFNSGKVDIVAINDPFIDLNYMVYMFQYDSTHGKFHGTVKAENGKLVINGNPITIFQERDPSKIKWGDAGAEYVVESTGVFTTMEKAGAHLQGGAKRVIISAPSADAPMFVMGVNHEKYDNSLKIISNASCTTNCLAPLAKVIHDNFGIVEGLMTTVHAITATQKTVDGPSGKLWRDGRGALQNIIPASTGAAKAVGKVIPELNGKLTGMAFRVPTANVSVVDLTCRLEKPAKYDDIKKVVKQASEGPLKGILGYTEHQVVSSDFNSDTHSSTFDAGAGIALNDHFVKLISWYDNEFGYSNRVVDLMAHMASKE
Myosin-9 (Homo sapiens), sequence (P35579 whole entry): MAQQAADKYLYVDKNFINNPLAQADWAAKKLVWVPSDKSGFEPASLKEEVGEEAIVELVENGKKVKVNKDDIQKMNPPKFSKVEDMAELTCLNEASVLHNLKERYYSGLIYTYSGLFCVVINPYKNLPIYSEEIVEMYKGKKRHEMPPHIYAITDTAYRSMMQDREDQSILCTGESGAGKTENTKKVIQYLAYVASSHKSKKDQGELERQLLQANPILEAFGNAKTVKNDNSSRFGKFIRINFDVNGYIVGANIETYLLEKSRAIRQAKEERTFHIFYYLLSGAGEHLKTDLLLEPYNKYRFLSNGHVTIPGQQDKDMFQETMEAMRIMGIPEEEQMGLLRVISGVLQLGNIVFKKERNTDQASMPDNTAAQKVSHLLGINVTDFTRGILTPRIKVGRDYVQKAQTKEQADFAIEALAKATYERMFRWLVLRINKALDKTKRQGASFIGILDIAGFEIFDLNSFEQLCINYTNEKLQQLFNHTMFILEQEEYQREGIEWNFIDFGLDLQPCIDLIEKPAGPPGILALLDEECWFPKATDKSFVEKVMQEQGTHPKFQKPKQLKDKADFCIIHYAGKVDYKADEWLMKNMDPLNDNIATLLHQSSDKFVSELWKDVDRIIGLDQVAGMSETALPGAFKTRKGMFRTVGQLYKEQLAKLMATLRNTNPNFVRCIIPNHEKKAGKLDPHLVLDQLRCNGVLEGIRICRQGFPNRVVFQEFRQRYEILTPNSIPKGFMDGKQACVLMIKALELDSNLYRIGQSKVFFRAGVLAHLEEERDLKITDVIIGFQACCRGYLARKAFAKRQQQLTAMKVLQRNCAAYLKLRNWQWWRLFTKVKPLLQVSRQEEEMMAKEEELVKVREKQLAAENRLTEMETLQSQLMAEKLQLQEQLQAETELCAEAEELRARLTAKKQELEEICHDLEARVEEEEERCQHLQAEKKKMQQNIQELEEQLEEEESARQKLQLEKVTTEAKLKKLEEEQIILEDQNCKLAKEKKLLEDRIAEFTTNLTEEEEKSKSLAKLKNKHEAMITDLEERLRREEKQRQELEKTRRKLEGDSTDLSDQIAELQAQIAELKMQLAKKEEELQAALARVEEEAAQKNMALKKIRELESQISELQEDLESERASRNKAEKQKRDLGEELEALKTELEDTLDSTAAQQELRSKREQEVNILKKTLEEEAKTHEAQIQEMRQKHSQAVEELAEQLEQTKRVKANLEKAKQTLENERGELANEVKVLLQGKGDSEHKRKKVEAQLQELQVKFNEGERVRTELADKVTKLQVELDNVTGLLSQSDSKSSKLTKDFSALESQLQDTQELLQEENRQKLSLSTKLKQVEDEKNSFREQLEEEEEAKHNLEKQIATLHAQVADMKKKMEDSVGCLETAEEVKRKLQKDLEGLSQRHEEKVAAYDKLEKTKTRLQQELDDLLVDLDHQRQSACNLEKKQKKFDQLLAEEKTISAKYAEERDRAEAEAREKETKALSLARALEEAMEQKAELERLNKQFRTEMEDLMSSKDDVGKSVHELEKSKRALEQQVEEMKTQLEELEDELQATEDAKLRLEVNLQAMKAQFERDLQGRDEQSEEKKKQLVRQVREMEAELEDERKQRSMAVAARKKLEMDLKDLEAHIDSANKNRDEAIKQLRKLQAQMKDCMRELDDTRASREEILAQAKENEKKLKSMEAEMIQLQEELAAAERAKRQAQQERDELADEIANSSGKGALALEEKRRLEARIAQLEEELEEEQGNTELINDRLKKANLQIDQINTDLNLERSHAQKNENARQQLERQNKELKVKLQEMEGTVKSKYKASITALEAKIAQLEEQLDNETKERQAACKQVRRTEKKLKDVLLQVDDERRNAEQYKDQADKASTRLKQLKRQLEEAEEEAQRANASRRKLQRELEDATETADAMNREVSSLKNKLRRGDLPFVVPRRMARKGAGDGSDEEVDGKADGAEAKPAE

Consider `CC(C)C[C@@H]1NC(=O)[C@H](CCCCNC(=O)CCOCCOCCOCCOCCNC(=O)CCCC[C@@H]2SC[C@@H]3NC(=O)N[C@@H]32)NC(=O)[C@@H](CCCCNC(=O)OCc2ccccc2Cl)NC(=O)[C@@H](Cc2ccccc2)N(C)C(=O)[C@H](Cc2ccccc2)NC1=O`, for which the outcome (in test [1]; in test [2]; in test [3]; in the test with HCT-116 [4]; with HCT-116 [5]; in [6]) was Active. Also, the result at Myosin-9 (Homo sapiens) was Active.

For the compound `CC(C)[C@@H]1NC(=O)[C@@H](CCCCNC(=O)OCc2ccccc2Cl)NC(=O)[C@@H](Cc2ccccc2)N(C)C(=O)[C@H](Cc2ccccc2)NC(=O)[C@H](CCCCNC(=O)CCOCCOCCOCCOCCNC(=O)CCCC[C@@H]2SC[C@@H]3NC(=O)N[C@@H]32)NC1=O`, the result (in [1]; in [3]; in the test with HCT-116 [4]; in the test on HCT-116 [5]; in [6]; on Myosin-9 (Homo sapiens)) was inactive.

Consider `CC(C)C[C@@H]1NC(=O)[C@H](C(C)C)NC(=O)[C@@H](CCCCNC(=O)OCc2ccccc2Cl)NC(=O)[C@@H](Cc2ccccc2)N(C)C(=O)[C@H](Cc2ccccc2)NC1=O`, for which the inhibition result in test [7] and in test [8] was “inactive” each time. In addition, the Activity is 48% in the test with HCT-116 [9] and “Dose-dependent effect” with HCT-116 [10]. Moreover, in test [11], the outcome was Active. In test [12], the concentration for half-maximal inhibition (IC50) was found to be 6.2 µM.

In the case of `CC(C)C[C@@H]1NC(=O)[C@H](C(C)C)N(C)C(=O)[C@@H](CC(C)C)NC(=O)[C@@H](Cc2ccccc2)NC(=O)[C@@H]([C@H](OCc2ccccc2)c2ccccc2)NC1=O` (cyclo(L[X1][dF][dL][NMeV])), the result in test [11] was Active. The IC50 in [12] turned out to be 1.9 µM.
